Laboratory results reported in ChEMBL document CHEMBL1275385, “Discovery and biological evaluation of potent, selective, orally bioavailable, pyrazine-based blockers of the Na(v)1.8 sodium channel with efficacy in a model of neuropathic pain” (Bioorg Med Chem, 2010).
In brackets after ≈: the same amount, converted by molar mass. Activity calls are given as the source filed them.

Assays:
[1] = Aqueous solubility of the compound; format: physicochemical; settings: buffer
[2] = Clearance in rat microsomes; format: ADME, Liver, Microsome
[3] = target: Beta-2 adrenergic receptor (Homo sapiens) (UniProt P07550); experiment: Inhibition of human adrenergic beta2 receptor at 10 uM
Rattus norvegicus [4] = experiment: Analgesic activity in Sprague-Dawley rat L5/L6 spinal nerve injury Chung model of neuropathic pain assessed as reduction of von Frey hair-induced paw withdrawal threshold at 100 mg/kg, po administered 60 mins before von Frey hair challenge; format: functional
Summary of the method: (§1)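 Rats with L5/L6 spinal nerve ligation (Kim and Chung method) dosed orally at 10, 30 or 100 mg/kg, 60 min before von Frey testing of paw withdrawal threshold on the injured and contralateral sides. At least six animals per group, compared with vehicle-treated animals; mean ± SEM, ANOVA with post-hoc tests (P <0.05). ED50 estimated by least-squares linear regression.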

[5] = target: Sodium channel protein type 10 subunit alpha (Homo sapiens, UniProt Q9Y5Y9); experiment: Inhibition of human recombinant NaV1.8 expressed in HEK293 cells by conventional voltage clamp electrophysiology assay; format: cell-based
Summary of the method: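 HEK-293 cells stably expressing human Nav1.8 were recorded by conventional whole-cell voltage clamp with the holding potential at the inactivation V1/2, −40 mV. DMSO stocks (10 mM) were diluted into extracellular solution (final DMSO <0.1%) and gravity-perfused at 1–2 mL/min at 21–25 °C. Each compound was run at 1–3 concentrations with 2–6 measurements each; estimates averaged.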

[6] = target: Sodium channel protein type 10 subunit alpha (Rattus norvegicus, UniProt Q62968); experiment: Inhibition of tetrodotoxin-resistant NaV1.8 in rat dorsal root ganglion neurons at holding potential -100 mV by whole-cell patch clamp electrophysiology assay; format: tissue-based
[7] = target: T1, Sodium channel protein type 2 subunit alpha (Homo sapiens, UniProt Q99250); experiment: Inhibition of human recombinant NaV1.2 by electrophysiology
Summary of the method: (§2)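 Whole-cell voltage clamp of HEK-293 cells expressing recombinant human Nav1.2. Membrane potential was held at the V1/2 of steady-state inactivation, −60 mV. Compounds came from 10 mM DMSO stocks, diluted in extracellular solution (final DMSO <0.1%) and perfused at 1–2 mL/min at room temperature (21–25 °C). Tested at 1–3 concentrations with 2–6 measurements each; estimates averaged. Single-point data given as % inhibition at 3 µM.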

[8] = Oral bioavailability in rat at 3 mg/kg; format: ADME, organism-based; settings: in vivo
Summary of the method: (§3)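 Rat pharmacokinetics (n = 3) after a single 3 mg/kg iv or po dose. Plasma clearance, Vss, half-life and oral bioavailability were derived from plasma exposure.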

[9] = Half life in rat at 3 mg/kg, iv; format: ADME, organism-based; design: dose 3 mg/kg, route intravenous; settings: in vivo; summary of the method: as §3
[10] = target: Substance-P receptor (Homo sapiens) (UniProt P25103); experiment: Inhibition of human NK1 receptor at 10 uM
[11] = Volume of distribution at steady state in rat at 3 mg/kg, iv; format: ADME, organism-based; design: dose 3 mg/kg, route intravenous; settings: in vivo, read-out: Vdss; summary of the method: as §3
Plasma = experiment: Plasma protein binding in rat; format: ADME, cell-free
[12] = Inhibition of BZD receptor at 10 uM
[13] = target: Sodium channel protein type 10 subunit alpha (Mus musculus, UniProt Q6QIY3); experiment: Inhibition of mouse NaV1.8 expressed in HEK293 cells by isotopic efflux assay; format: cell-based
Summary of the method: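 HEK293 cells stably expressing mouse Nav1.8 were loaded overnight with radiotracer, then stimulated. Efflux was read at a single time point on the linear part of the efflux curve. % inhibition = (1 − [test − reference blocker]/[control − reference blocker]) × 100. Eight-point concentration–response curves run in duplicate gave the IC50.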

[14] = target: T1, Sodium channel protein type 2 subunit alpha; experiment: Inhibition of human recombinant NaV1.2 at 3 uM by electrophysiology; summary of the method: as §2
Homo sapiens = species on record: Homo sapiens; experiment: Selectivity ratio of IC50 for human NAv1.8 to IC50 for human Nav1.2
Summary of the method: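 Ratio of the IC50 values from whole-cell voltage clamp of human Nav1.8 (held at −40 mV) and human Nav1.2 (held at −60 mV), both expressed in HEK-293 cells. Each channel was held at its inactivation V1/2.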

[15] = Selectivity ratio of IC50 for human NaV1.8 to IC50 for human Nav1.2
[16] = Selectivity ratio of IC50 for tetrodotoxin-resistant NaV1.8 in rat dorsal root ganglion neurons to IC50 for human Nav1.2; format: tissue-based
Summary of the method: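 Ratio of the IC50 for native TTX-resistant current in dissociated rat DRG neurons (held at V1/2, −40 mV) to the IC50 for recombinant human Nav1.2 in HEK-293 cells (held at −60 mV).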

Rattus norvegicus [17] = experiment: Analgesic activity in po dosed Sprague-Dawley rat L5/L6 spinal nerve injury Chung model of neuropathic pain assessed as reduction of von Frey hair-induced paw withdrawal threshold administered 60 mins before von Frey hair challenge; format: functional; summary of the method: as §1
[18] = Cmax in rat at 3 mg/kg, po; format: ADME, organism-based; design: dose 3 mg/kg, route oral; settings: in vivo
[19] = Half life in rat at 3 mg/kg, po; format: ADME, organism-based; design: dose 3 mg/kg, route oral; settings: in vivo; summary of the method: as §3

Sequence of Sodium channel protein type 10 subunit alpha (Mus musculus, UniProt Q6QIY3) (Q6QIY3 whole entry): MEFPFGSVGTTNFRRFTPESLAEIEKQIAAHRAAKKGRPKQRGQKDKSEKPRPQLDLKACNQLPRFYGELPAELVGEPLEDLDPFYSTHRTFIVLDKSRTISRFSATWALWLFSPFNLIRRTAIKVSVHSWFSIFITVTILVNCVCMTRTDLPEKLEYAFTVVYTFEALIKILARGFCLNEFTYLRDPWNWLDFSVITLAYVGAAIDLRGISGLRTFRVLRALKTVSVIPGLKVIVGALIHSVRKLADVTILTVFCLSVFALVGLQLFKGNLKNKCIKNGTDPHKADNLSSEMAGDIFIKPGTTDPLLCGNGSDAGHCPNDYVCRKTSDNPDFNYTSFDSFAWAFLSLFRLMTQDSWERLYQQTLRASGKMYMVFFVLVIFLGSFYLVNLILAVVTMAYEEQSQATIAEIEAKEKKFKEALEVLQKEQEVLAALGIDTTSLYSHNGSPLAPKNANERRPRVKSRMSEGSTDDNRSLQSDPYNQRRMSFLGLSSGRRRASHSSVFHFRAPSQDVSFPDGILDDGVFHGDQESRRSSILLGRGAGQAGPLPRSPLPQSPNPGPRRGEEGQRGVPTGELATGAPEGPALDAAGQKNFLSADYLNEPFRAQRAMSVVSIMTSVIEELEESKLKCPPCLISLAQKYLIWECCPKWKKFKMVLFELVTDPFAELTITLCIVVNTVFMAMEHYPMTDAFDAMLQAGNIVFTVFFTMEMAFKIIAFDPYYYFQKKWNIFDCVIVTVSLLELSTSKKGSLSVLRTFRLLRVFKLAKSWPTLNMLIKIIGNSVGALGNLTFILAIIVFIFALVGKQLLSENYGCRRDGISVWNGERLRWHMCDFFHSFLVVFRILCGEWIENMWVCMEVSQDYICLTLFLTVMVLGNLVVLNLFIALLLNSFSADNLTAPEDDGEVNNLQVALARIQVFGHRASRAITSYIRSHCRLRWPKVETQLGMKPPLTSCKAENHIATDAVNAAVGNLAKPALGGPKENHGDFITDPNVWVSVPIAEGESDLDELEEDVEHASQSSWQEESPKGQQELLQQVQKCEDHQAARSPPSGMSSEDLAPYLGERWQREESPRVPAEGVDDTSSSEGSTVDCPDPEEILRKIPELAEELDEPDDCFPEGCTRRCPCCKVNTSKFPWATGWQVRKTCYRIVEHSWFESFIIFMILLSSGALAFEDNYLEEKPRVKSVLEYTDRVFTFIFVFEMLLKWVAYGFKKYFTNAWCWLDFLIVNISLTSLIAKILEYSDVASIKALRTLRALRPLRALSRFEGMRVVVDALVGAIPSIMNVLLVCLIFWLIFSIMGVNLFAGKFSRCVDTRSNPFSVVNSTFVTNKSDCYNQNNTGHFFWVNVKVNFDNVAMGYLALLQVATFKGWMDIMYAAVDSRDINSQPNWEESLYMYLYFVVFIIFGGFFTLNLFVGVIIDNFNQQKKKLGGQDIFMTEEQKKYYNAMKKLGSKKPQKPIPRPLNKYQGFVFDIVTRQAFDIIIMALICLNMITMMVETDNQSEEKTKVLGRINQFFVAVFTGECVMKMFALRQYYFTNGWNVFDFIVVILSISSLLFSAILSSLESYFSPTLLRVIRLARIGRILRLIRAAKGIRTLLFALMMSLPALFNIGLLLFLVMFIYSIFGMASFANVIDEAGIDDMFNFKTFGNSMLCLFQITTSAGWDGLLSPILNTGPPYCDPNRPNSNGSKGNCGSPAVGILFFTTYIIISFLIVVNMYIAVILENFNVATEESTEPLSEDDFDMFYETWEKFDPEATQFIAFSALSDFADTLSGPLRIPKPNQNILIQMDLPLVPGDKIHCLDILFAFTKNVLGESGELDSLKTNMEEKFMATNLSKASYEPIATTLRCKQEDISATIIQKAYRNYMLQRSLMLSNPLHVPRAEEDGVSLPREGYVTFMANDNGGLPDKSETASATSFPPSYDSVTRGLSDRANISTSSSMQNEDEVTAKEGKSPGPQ
Sequence of Sodium channel protein type 10 subunit alpha (Homo sapiens, UniProt Q9Y5Y9) (Q9Y5Y9 whole entry, the tested form may be a part): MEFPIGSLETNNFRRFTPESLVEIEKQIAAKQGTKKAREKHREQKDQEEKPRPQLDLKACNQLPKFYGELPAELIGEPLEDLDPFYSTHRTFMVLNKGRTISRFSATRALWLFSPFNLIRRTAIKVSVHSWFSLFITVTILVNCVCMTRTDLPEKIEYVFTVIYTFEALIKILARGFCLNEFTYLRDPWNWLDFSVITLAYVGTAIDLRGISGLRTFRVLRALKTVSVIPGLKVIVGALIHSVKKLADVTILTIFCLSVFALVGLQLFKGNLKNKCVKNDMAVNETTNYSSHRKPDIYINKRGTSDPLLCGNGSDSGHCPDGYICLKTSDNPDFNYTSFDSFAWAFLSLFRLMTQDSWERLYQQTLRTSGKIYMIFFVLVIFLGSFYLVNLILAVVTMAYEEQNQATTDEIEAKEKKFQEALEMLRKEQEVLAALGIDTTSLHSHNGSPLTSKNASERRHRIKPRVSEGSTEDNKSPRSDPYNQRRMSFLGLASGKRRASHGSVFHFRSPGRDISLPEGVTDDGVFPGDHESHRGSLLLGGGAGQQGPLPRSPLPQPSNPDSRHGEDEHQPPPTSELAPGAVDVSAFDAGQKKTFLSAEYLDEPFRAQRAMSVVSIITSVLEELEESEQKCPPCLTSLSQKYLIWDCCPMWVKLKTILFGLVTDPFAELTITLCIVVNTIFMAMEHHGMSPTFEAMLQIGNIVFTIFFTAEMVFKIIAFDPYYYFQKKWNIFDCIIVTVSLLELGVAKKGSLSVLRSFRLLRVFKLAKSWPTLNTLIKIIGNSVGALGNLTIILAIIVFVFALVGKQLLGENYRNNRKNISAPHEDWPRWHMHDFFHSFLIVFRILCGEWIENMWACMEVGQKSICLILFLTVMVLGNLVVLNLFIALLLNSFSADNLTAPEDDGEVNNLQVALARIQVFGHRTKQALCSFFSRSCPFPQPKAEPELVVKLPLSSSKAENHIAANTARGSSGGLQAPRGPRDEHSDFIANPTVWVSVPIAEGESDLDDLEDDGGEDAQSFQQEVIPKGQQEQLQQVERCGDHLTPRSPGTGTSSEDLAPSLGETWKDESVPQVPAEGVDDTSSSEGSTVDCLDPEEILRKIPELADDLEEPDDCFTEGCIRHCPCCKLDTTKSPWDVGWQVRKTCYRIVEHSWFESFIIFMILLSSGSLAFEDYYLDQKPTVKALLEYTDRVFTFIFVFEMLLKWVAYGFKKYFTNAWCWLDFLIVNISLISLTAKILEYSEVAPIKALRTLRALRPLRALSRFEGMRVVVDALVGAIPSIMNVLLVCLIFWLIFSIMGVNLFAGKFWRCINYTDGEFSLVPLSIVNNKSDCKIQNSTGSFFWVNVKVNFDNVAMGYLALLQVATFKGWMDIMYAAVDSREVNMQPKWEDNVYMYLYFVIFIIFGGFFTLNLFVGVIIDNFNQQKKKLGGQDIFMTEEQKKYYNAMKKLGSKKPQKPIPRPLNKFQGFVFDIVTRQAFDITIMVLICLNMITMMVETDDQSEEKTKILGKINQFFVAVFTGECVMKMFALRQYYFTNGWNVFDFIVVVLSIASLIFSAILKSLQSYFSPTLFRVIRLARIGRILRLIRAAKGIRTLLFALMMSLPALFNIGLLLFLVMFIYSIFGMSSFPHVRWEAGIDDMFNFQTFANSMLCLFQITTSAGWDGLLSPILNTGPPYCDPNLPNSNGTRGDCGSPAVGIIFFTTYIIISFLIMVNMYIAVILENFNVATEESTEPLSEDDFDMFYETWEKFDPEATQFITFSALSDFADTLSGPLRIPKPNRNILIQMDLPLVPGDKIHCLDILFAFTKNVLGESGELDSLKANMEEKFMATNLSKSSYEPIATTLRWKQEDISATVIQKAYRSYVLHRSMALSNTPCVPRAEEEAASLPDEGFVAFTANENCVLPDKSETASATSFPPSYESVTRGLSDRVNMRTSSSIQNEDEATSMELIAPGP
Sequence of Substance-P receptor (Homo sapiens) (P25103 whole entry): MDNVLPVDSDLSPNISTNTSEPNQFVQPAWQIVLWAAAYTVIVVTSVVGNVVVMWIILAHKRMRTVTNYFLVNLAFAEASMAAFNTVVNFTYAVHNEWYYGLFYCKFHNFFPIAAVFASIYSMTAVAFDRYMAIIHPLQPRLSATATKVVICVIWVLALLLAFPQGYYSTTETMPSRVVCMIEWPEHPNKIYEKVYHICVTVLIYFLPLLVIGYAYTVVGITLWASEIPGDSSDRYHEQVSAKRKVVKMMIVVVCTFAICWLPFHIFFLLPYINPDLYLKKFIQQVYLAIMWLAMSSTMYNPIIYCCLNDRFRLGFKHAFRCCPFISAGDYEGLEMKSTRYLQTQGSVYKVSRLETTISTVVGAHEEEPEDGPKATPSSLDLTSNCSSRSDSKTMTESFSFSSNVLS
Sequence of Beta-2 adrenergic receptor (Homo sapiens) (P07550 whole entry, looked up): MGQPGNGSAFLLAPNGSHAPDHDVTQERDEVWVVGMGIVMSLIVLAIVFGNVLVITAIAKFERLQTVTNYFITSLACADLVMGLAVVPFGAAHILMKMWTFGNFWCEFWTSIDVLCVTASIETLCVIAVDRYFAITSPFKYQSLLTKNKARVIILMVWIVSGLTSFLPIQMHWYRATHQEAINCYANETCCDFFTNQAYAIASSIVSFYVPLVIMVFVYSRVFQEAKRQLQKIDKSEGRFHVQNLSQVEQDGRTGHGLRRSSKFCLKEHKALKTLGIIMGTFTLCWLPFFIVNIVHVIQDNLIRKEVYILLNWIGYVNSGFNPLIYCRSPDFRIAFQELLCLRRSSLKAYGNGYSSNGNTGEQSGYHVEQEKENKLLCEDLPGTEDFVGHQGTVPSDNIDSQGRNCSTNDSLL

| SMILES | solubility [1] | CL [2] | IC50 [5] | IC50 [6] | IC50 [7] | IC50 [13] | further results |
| --- | --- | --- | --- | --- | --- | --- | --- |
| COc1cc(NC(=O)c2ccc(-c3ccc(Cl)cc3)o2)cc(OC)c1 | < 0.1 µg/mL | 140 µL/min | – | – | – | – | – |
| Cc1cc(C)cc(NC(=O)c2cncc(-c3ccc(C#N)cc3)n2)c1 | 0.03 µg/mL (≈ 0.0914 µM) | 140 µL/min | 8 nM | 84 nM | 1600 nM | 470 nM | inhibition [3]: inactive; inhibition in vivo at 100 mg/kg (Rattus norvegicus [4]): < 20%; bioavailability [8]: 0%; half-life [9]: 96 min; inhibition [10]: inactive; Vd [11]: 5.1 L/kg; Activity (Plasma): 55.2%; inhibition [12]: inactive |
| CC(C)Oc1cccc(NC(=O)c2cncc(-c3ccc(C#N)cc3)n2)c1 | 0.08 µg/mL (≈ 0.223 µM) | 120 µL/min | 49 nM | 130 nM | 9100 nM | 730 nM | – |
| Cc1cc(C)cc(NC(=O)c2cncc(-c3ccc(OC(F)(F)F)cc3)n2)c1 | < 0.1 µg/mL | – | – | – | – | 58 nM | inhibition [14]: 93% |
| O=C(NCc1cccnc1Cl)c1cncc(-c2ccc(OC(F)(F)F)cc2)n1 | – | 143 µL/min | 99 nM | 90 nM | 3900 nM | 1030 nM | – |
| Cc1cccc(NC(=O)c2cncc(-c3ccc(Cl)cc3)n2)c1 | < 0.1 µg/mL | – | 6 nM | 280 nM | 8200 nM | 960 nM | Ratio IC50 (Homo sapiens): > 1000 |
| O=C(NCc1cccnc1)c1cncc(-c2ccc(Cl)cc2)n1 | 1 µg/mL (≈ 3.08 µM) | – | – | – | – | 11000 nM | – |
| Cc1ccccc1CNC(=O)c1cncc(-c2ccc(OC(F)(F)F)cc2)n1 | – | – | 18 nM | 170 nM | 1200 nM | 240 nM | – |
| O=C(NCc1ccncc1N1CCOCC1)c1cncc(-c2ccc(Cl)cc2)n1 | – | – | 320 nM | – | – | 4140 nM | – |
| O=C(NCc1cccnc1N1CCCC1)c1cncc(-c2ccc(Cl)cc2)n1 | 0.65 µg/mL (≈ 1.65 µM) | – | 30 nM | 550 nM | 1000 nM | 210 nM | – |
| O=C(NCCc1ccc(Cl)cc1)c1cncc(-c2ccc(Cl)cc2)n1 | < 0.1 µg/mL | – | 19 nM | 360 nM | 1000 nM | 2680 nM | Ratio IC50 [15]: 53; Ratio IC50 (Homo sapiens): 53 |
| Cc1cc(C)cc(NC(=O)c2cncc(-c3ccc(Cl)cc3)n2)c1 | < 0.1 µg/mL | 83 µL/min | 3 nM | 52 nM | 5000 nM | 490 nM | Ratio IC50 [16]: > 1600; Ratio IC50 (Homo sapiens): > 1000 |
| COc1cc(NC(=O)c2cncc(-c3ccc(Cl)cc3)n2)cc(OC)c1 | < 0.1 µg/mL | – | 6 nM | 190 nM | 6200 nM | 1070 nM | Ratio IC50 (Homo sapiens): > 1000 |
| Cc1ccccc1CNC(=O)c1cncc(-c2ccc(Cl)cc2)n1 | < 0.1 µg/mL | – | 27 nM | 110 nM | – | 1340 nM | inhibition [14]: 2% |
| O=C(NCc1cccnc1N1CCOCC1)c1cncc(-c2ccc(OC(F)(F)F)cc2)n1 | > 50 µg/mL | – | 19 nM | 85 nM | 1500 nM | 480 nM | inhibition [3]: > 60%; clearance [2]: 98 µL/min; Activity (Rattus norvegicus [17]): Dose-dependent effect; ED50 (Rattus norvegicus [17]): 78 mg/kg; Cmax [18]: 150 ng/mL; bioavailability [8]: 18.2%; half-life [9]: 114 min; half-life [19]: 96 min; inhibition [10]: > 60%; Vd [11]: 3.3 L/kg; Activity (Plasma): 93.2%; inhibition [12]: > 60%; Ratio IC50 (Homo sapiens): 79 |
| Cc1ccccc1CNC(=O)c1cncc(-c2ccc(C#N)cc2)n1 | 0.35 µg/mL (≈ 1.07 µM) | – | 150 nM | 450 nM | 1000 nM | 9400 nM | – |
| O=C(NCc1cccnc1N1CCOCC1)c1cncc(-c2ccc(Cl)cc2)n1 | 2.7 µg/mL (≈ 6.59 µM) | 410 µL/min | 37 nM | 280 nM | – | 2500 nM | inhibition [14]: 11% |
| CCOc1ccc(-c2cncc(C(=O)Nc3cc(C)cc(C)c3)n2)cc1 | < 0.1 µg/mL | – | 2 nM | 12 nM | 360 nM | 56 nM | – |
| O=C(Nc1cccnc1)c1cncc(-c2ccc(Cl)cc2)n1 | – | – | – | – | – | 18000 nM | – |
| O=C(NCc1cnccc1N1CCOCC1)c1cncc(-c2ccc(Cl)cc2)n1 | – | – | – | – | – | 29100 nM | – |
| CCOc1ccc(-c2cncc(C(=O)NCc3ccccc3C)n2)cc1 | 0.14 µg/mL (≈ 0.403 µM) | 630 µL/min | 2 nM | 19 nM | 470 nM | 110 nM | – |
| Cc1cccc(NC(=O)c2cncc(-c3ccc(OC(F)(F)F)cc3)n2)c1 | < 0.1 µg/mL | – | 5 nM | 16 nM | 2200 nM | 66 nM | – |
| CCOc1ccc(-c2cncc(C(=O)Nc3cccc(C)c3)n2)cc1 | < 0.1 µg/mL | – | 1 nM | 68 nM | 1000 nM | 650 nM | – |
